Experimental data from ChEMBL document CHEMBL1141664, “Design and evaluation of anacardic acid derivatives as anticavity agents” (2008).
≈ marks a conversion by molar mass, not a printed value. Calls of active or inactive are those of the source. The calls are words filed in the database; no cut-off is given here.

Key:
Streptococcus mutans [1] = test: Antibacterial activity against Streptococcus mutans ATCC 25175 after 2 days by twofold broth dilution method in presence of anethole; assay type: functional; settings: ATCC 25175, 48 h
Streptococcus mutans [2] = test: Antibacterial activity against Streptococcus mutans ATCC 25175 after 2 days by twofold broth dilution method; assay type: functional; settings: ATCC 25175, 48 h
Outline: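 Freeze-dried S. mutans grown stationary 2 days at 37 °C in 3.7% BHI broth, then used as inoculum. Compounds serially 2-fold diluted in DMF and added to BHI broth, with solubility limiting the top concentration. MIC is the lowest concentration giving complete inhibition of visible growth after 2 days at 37 °C. At least triplicate on separate occasions.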

Escherichia coli = test: Antibacterial activity against Escherichia coli ATCC 9637 up to 200 ug/ml after 2 days by twofold broth dilution method; assay type: functional, organism-based
Outline: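 Twofold serial broth dilution run in NYG broth (0.8% nutrient broth, 0.5% yeast extract, 0.1% glucose). MIC is the lowest concentration fully inhibiting visible growth.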

Cutibacterium acnes = test: Antibacterial activity against Propionibacterium acnes ATCC 11827; assay type: functional

MIC (Streptococcus mutans [2]) [µg/mL]	MIC (Cutibacterium acnes) [µg/mL]	Compound	MBC (Streptococcus mutans [1]) [µg/mL]	MBC (Streptococcus mutans [2]) [µg/mL]	Activity (Escherichia coli)
1.56 (≈ 4.56 µM)		C=CC/C=C\C/C=C\CCCCCCCc1cccc(O)c1C(=O)O [ANACARDIC ACID]	0.78	6.25 (≈ 18.2 µM)	inactive
3.13 (≈ 11.8 µM)		CCCCCC(CC)Cc1cccc(O)c1C(=O)O (stereo unspecified)			inactive
6.25 (≈ 23.1 µM)		O=C(O)c1c(O)cccc1CCCCc1ccccc1			inactive
100 (≈ 387 µM)		O=C(O)c1c(O)cccc1CCc1ccc(O)cc1			inactive
25 (≈ 113 µM)		O=C(O)c1c(O)cccc1CC1CCCC1			inactive
6.25 (≈ 18 µM)		CCCCCC/C=C\CCCCCCCc1cccc(O)c1C(=O)O [GINGKOLIC ACID]		6.25 (≈ 18 µM)	inactive
		C/C=C/c1ccc(OC)cc1			inactive
		CCCCCCCCCOC(=O)c1ccccc1O			inactive
12.5 (≈ 52.9 µM)		CCCCC(C)Cc1cccc(O)c1C(=O)O (stereo unspecified)			inactive
50 (≈ 206 µM)		O=C(O)c1c(O)cccc1CCc1ccccc1			inactive
3.13 (≈ 12.6 µM)		O=C(O)c1c(O)cccc1CCC1CCCCC1			inactive
200 (≈ 729 µM)		O=C(O)c1c(O)cccc1CCc1cc(O)ccc1O			inactive
3.13 (≈ 9.09 µM)		CCC/C=C\C/C=C\CCCCCCCc1cccc(O)c1C(=O)O		3.13 (≈ 9.09 µM)	inactive
25 (≈ 107 µM)		O=C(O)c1c(O)cccc1CC1CCCCC1			inactive
1.56 (≈ 5.09 µM)		CCCCCCCCCCCCc1cccc(O)c1C(=O)O		6.25 (≈ 20.4 µM)	inactive
6.25 (≈ 23.8 µM)		O=C(O)c1c(O)cccc1CC1CCCCCCC1			inactive
0.78 (≈ 2.67 µM)		CC(C)CCCC(C)CCCc1cccc(O)c1C(=O)O (stereo unspecified)			inactive
> 200		O=C(O)c1c(O)cccc1CCc1ccc(O)cc1O			inactive
		C=CC/C=C\C/C=C\CCCCCCCc1cccc(OC(C)=O)c1C(=O)O			inactive
200 (≈ 729 µM)		O=C(O)c1c(O)cccc1CCc1ccc(O)c(O)c1			inactive
		C=CC/C=C\C/C=C\CCCCCCCc1cccc(O)c1C(=O)OC			inactive
1.56 (≈ 4.9 µM)		O=C(O)c1c(O)cccc1CC1CCCCCCCCCCC1			inactive
200 (≈ 689 µM)		O=C(O)c1c(O)cccc1CCc1cc(O)c(O)cc1O			inactive
> 800	0.78 (≈ 2.24 µM)	CCCCCCCCCCCCCCCc1cccc(O)c1C(=O)O [ANACARDIC ACID]			inactive
		CCCCCCOC(=O)c1ccccc1O			inactive
